PubChem BioAssay AID624042 (Vanderbilt High Throughput Screening Facility, 2012)

target: G protein-activated inward rectifier potassium channel 2 (Homo sapiens) + G protein-activated inward rectifier potassium channel 1 (Homo sapiens) (UniProt P48051+P48549); assay: GIRK1/2 activation independent of G-protein coupling, dose response, mechanism study for GIRK activator project, cell-based, HEK-293 hGIRK1/2, pertussis toxin-treated, thallium flux, FluoZin-2 (AID 624042); details: HEK-293 hGIRK1/2 PTX-treated
Sequence (P48051 whole entry, looked up): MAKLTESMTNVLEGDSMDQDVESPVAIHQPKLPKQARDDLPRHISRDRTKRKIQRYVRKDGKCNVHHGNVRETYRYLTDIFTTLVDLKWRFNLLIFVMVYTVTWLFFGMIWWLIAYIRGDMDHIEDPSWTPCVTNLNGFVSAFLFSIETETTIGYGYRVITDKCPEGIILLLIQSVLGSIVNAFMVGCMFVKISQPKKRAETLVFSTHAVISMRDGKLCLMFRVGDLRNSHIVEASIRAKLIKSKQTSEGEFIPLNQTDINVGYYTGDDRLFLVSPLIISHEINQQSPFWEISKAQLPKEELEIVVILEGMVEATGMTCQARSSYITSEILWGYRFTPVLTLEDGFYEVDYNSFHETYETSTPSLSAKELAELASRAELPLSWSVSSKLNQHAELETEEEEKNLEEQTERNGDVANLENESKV
Sequence (P48549 whole entry, looked up): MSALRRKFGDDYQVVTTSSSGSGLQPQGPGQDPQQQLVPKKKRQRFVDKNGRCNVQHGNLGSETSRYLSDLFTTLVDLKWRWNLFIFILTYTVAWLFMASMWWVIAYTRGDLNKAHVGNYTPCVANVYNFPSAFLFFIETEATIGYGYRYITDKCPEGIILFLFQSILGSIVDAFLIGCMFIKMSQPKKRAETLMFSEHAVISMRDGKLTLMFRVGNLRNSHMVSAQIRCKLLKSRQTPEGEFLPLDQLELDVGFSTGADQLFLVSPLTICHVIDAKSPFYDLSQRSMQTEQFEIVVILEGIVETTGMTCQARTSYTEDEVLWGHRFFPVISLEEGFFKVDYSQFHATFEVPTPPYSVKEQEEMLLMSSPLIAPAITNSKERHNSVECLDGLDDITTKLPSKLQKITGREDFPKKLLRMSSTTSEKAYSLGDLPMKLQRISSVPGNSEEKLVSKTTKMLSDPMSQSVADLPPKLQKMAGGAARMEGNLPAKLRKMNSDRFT
Method in brief: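 Assay system: HEK-293 cells stably expressing rmGlu8 and human GIRK1/2, PTX-treated | Buffer or medium: 400 ng/mL PTX during overnight pretreatment | Doses: Serial dilution series of test compounds | Incubation: PTX pretreatment overnight at 37 °C, compounds 4 min before thallium | Signal: FluoZin-2 thallium-flux fluorescence, 1 Hz | Benchmarks: Vehicle wells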

SMILES | EC50 [µM]
Cc1cc(NC(=O)Nc2ccccc2)n(-c2ccccc2)n1 | 3.62
CCOc1ccccc1Nc1nnc(Cc2ccccc2Cl)c(=O)[nH]1 | 1.86
Cc1ccc(-c2nnn(CC(=O)NC3CC4CCC3C4)n2)cc1 (centres undefined) | 4.22
Cc1ccc(NC(=O)Cc2ccccc2Cl)cc1S(=O)(=O)N(C)C | 2.18
